In the library only some 2.4% were active in any assay of this set; here they are far more common.
Tb hexokinase: blocks Trypanosoma brucei hexokinase 1 activity. recombinant TbHK1, G6PDH-coupled NADH A340. inhibition, % at 10 µM. 0.11% of 220,000 active;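 active means inhibition of 50% or more in the single-dose primary screen; inactive means inhibition below 50%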
MT stabilizer: stabilizes microtubules in HeLa cells | HeLa tubulin immunostaining HCS, 24 h; share of cells brighter than vehicle mean+2SD | % tubulin-high responders, % at 10 µM | 0.83% of 200,000 active | AID 2205;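 active means plate Z-score above 3 for both tubulin-high and condensed-nucleus cell shares, with cell loss under 80%, at 10 µM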;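 further: anti alpha tubulin signal scored within the nucleus-defined area of each cell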
b-catenin transl: modulators of beta-catenin nuclear translocation. HeLa beta-catenin nuclear translocation, immunofluorescence imaging. nuclear translocation activity, % at 5 µM. 0.3% of 190,000 active;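 active means nuclear translocation activity above 50% at 5 µM, with a well cell count of 50 or more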;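 further: per-cell ratio of nuclear to cytoplasmic median beta-catenin stain intensity; plate controls were DMSO negative control for no effect and GSK-3 inhibitor IX positive control for full effect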
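Technique: fluorescence imaging of beta-catenin antibody stain plus DAPI / Material: human HeLa cell line / Incubation: compound treatment 24 h, 37°C, 5% CO2 / Read-out basis: % activation of per-cell nuclear versus cytoplasmic median beta-catenin signal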
PGE2 EP2 inh: EP2 receptor (human) inhibition. P43116. C6 glioma cells expressing human EP2, cAMP TR-FRET; cells stimulated with saturating PGE2. inhibition, % at 25 µM. 0.52% of 260,000 active;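 active means percent inhibition above 40 after rounding to a whole number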;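 further: rat C6 glioma host cells with rolipram phosphodiesterase inhibitor present; the protocol text gives 20 µM as final concentration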
Target sequence (P43116 whole entry, looked up): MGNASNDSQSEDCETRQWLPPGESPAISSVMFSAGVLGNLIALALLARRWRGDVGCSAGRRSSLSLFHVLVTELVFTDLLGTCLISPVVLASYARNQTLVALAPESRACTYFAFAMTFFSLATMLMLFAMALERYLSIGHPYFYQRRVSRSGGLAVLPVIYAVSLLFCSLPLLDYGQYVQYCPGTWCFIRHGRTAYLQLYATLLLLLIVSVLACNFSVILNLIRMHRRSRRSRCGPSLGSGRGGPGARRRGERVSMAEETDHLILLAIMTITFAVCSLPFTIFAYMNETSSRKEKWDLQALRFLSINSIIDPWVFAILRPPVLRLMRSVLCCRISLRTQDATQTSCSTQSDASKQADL
HMGR II inh: E. faecalis class II HMG-CoA reductase inhibition | purified E. faecalis HMGR, NADPH absorbance 340 nm kinetic | inhibition, % at 10 µM | 0.41% of 190,000 active | AID 1066;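 active means inhibition above a set limit, the median over all tested compounds plus 3 SD, cut at about 9.5% in these data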;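 further: enzyme runs in reverse so mevalonate oxidation gives rising NADPH absorbance; 0% = complete reaction with DMSO and 100% = background rate lacking mevalonate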
EP2 mod: modulates human prostaglandin E2 receptor EP2 signaling; 0.83% of 260,000 active; induction, % at 25 µM; EP2-expressing cells, cAMP HTRF FRET, PGE2 co-stimulation; AID 940; P43116;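 active means compounds whose cAMP rise, as percent of the full-agonist control response, exceeds 60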;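 further: rat C6 glioma line stably carrying human EP2 under a CMV promoter; the protocol text gives 20 µM as final concentration; 100% = response of wells given 1 µM PGE2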
An asterisk follows results filed as active; x = no result given; ! = not active in a repeat.

SMILES	Tb hexokinase	MT stabilizer	b-catenin transl	PGE2 EP2 inh	HMGR II inh	EP2 mod
CC1=NOC(=O)/C1=C\c1ccc(-c2cc(Cl)ccc2Cl)o1	14.0	1.0	x	60.5*	0.5	-14.6
COc1ccccc1Nc1nc(-c2c(C)nc3ncccn23)cs1	-11.0	15.1*	3.9	14.1	-3.5	-19.9
COc1ccc(/C=N/OC(=O)Nc2ccccc2OC)cc1	8.0	18.9*	-0.7	3.0	1.5	-27.1
C=C(C)Cn1nc(C)c(CN(C)CCOc2ccccc2)c1C	x	x	x	1.6	x	-39.0
CCn1cc(C(=O)O)c(=O)c2cc(F)c(N3CCN(S(=O)(=O)c4ccc(Br)cc4)CC3)cc21	-26.3	2.8	-0.1	8.4	10.3*	6.5
O=C(O)CSc1nc(-c2ccccc2)nc2ccc(F)cc12	x	x	x	12.3	x	88.9*
CCN(CC)CCOC(=O)c1ccc(NC(=O)c2ccc(Cl)c(S(=O)(=O)N3CCCCCC3)c2)cc1	4.8	24.7*	4.9	8.9	-2.3	-80.6
Oc1ccc2ccccc2c1CN(Cc1c(O)ccc2ccccc12)C1CCCCC1	x	x	x	54.9*	x	-11.5
Cc1nc(NC(=O)CSc2cc(C)c3ccccc3n2)c(Cl)cc1Cl	5.3	1.4	0.7	7.0	2.7	19.6
CCN1CCCC1CNC(=O)C(=O)Nc1ccc(C)cc1 (stereo not given)	x	x	x	7.6	x	17.2
COc1ccc(NC(=O)N(Cc2ccccc2)Cc2cc3cc(OC)c(OC)cc3[nH]c2=O)cc1	x	x	x	10.0	x	-22.1
CCOC(=O)c1ccc(N2C(=O)C=CC2=O)cc1	-2.8	1.7	-2.1	110.8*	-0.2	-38.5
COc1ccc(C(=O)CSc2nnc(COc3ccc(C#N)cc3)n2-c2ccccc2)cc1	-6.1	4.8	-3.5	17.1	1.9	-14.0
Fc1ccc(-c2nnsc2Sc2ccccn2)cc1	-7.1	4.0	1.5	8.0	-4.4	-2.5
CCc1cc2ccccc2nc1SCC(=O)NCCc1ccc(OC)c(OC)c1	x	x	x	15.1	x	61.5*
Cc1ccc2nc(N3C(=O)C(O)=C(C(=O)c4ccc(C)o4)C3c3ccc(O)cc3)sc2c1 (stereo not given)	x	x	x	49.4*	x	-7.7
CCCCCn1c(Sc2ncccn2)nc2c1c(=O)[nH]c(=O)n2C	-1.2	2.3	0.9	7.5	-5.1	-1.4
Cc1cc(C(C)(C)C)oc1C(=O)N(CC(=O)NC1CCCC1)c1ccc(F)cc1	7.5	1.2	0.6	14.6	5.2	1.4
COc1ccc(OC)c(NC(=O)CSc2nnc3c(C)cc4ccc(C)cc4n23)c1	x	x	x	8.7	x	-7.5
Cc1nn(C(C)C)c(C)c1CN1CCCC(CCC(=O)NCc2ccccc2F)C1 (stereo not given)	1.0	3.8	-2.7	6.7	-4.9	18.4
Cc1ccc(-c2nn(-c3ccccc3)cc2C(=O)N2CCN(c3ccccn3)CC2)cc1	-9.2	4.7	-1.6	4.5	-0.1	25.1
CSc1ccc(-c2nnn(Cc3ccc(Br)cc3)n2)cc1	8.1	3.5	-11.9	43.0*	-1.9	-42.4
CC(=O)O[C@@H]1CC[C@@]2(C)C(C[C@@H](OC(C)=O)[C@@]3(C)C4=CC(=O)O[C@@H](c5ccoc5)[C@]4(C)CCC23)C1(C)C (stereo not given in full)	x	x	x	12.7	x	1.7
O=C(CSc1nnc(Cn2cnc3ccccc32)o1)Nc1ccc(Br)cc1	x	x	x	13.8	x	-11.4
O=S(=O)(O)[C@@H](CO)c1ccccc1 (tested in a mixture with another compound)	x	x	x	49.0*	x	24.3
SMILES	Tb hexokinase	MT stabilizer	b-catenin transl	PGE2 EP2 inh	HMGR II inh	EP2 mod
CC(C)c1ccc(/C=N/NC(=O)c2cccc(Cl)c2)cc1	0.5	22.7*	x	15.9	-1.6	-28.5
Cc1ccc(C(=O)NCCc2ccncc2)cc1	4.8	2.4	x	1.9	11.9*	25.5
O=C(N/N=C/c1ccco1)C1COc2ccccc2O1 (stereo not given)	-4.5	3.2	0.9	2.1	-4.9	21.2
O=C(Cc1ccc(Cl)cc1)Nc1ccc(-c2cc3ccccc3oc2=O)c(Cl)c1	-16.5	7.6	102.1*	5.1	-5.6	9.2
COc1cccc(/C=C/C(=O)c2ccc(NC3=NCCCS3)cc2)c1	-14.8	16.2*	9.9	6.5	-4.3	-66.3
COc1ccccc1CC(=O)N1CCC(c2nc3sc4c(c3c(=O)[nH]2)CCCC4)CC1	x	x	x	x	x	10.2
CC(C)CN(Cc1c(O)ccc2ccccc12)CC(C)C	9.2	5.3	0.1	12.1	1.2	2.2
C=CCSc1nccc(-c2nn(-c3ccc(C)cc3)ccc2=O)n1	-20.4	39.3*	33.1	13.7	3.6	-15.3
CC(C)n1cc(/C=C2\NC(=O)N(c3cccc(Cl)c3)C2=O)c2ccccc21	-17.5	22.0*	x	4.7	0.0	-35.5
OCCSc1nc(-c2ccccc2)nc2ccc(F)cc12	-1.7	1.8	0.0	12.5	-1.0	70.3*!
CC(C)c1ccc2c(c1)[C@H]1OCC[C@H]1[C@@H](c1cccs1)N2	0.6	19.7*	36.3	2.4	0.8	2.0
COc1cccc(OCc2nc3ncc(Br)cc3[nH]2)c1	0.8	35.6*	0.7	3.6	2.0	-34.7
C=C(C)Cn1c(COc2ccccc2)nc2ccccc21	x	x	x	10.9	x	68.9*
Nc1no[n+]([O-])c1C(=O)N1CCCC1	x	x	x	3.0	x	3.7
COc1cccc(CC2(CO)CCCN(Cc3ccccc3-c3ccco3)C2)c1 (stereo not given)	-5.4	3.5	-0.5	1.5	-3.6	62.9*
Cc1ccc2[nH]cc(C(=O)N3CCC(C)CC3)c(=O)c2c1	x	x	x	16.2	x	9.3
Cc1cnc(C(=O)Nc2ccc(N3CCN(C(=O)OC(C)(C)C)CC3)cc2)cn1	0.2	39.2*	68.4*	13.7	1.8	8.2
Cc1ccc2nc3c(c(NCCN(C)C)c2c1)CCC3	x	x	x	9.2	x	-4.7
O=C(O)c1ccccc1CN1CCC[C@@H](C(=O)O)C1	x	x	x	48.2*	x	3.4
Cc1c(/C=N\NC(=O)C2COc3ccccc3O2)c2ccccc2n1C (stereo not given)	-29.5	5.9	57.7*	5.4	-4.7	0.9
CC(=O)OC1CCC2(C)C(=CCC3C2CCC2(C)C3CC3OC4(CCC(C)CN4)C(C)C32)C1 (stereo not given)	-5.9	x	-0.7	12.0	x	12.5
Nc1cc(-c2cccs2)nn(CC(=O)N2CCc3ccccc32)c1=O	x	x	x	4.5	x	-27.5
Cc1ccc(C)c(NS(=O)(=O)c2ccc3c(c2)OCCO3)c1	x	x	x	4.5	x	-92.0
Cc1cc(N/C=C/C(=O)c2ccc(Br)cc2)no1	-12.8	2.0	-0.8	10.0	-5.8	-7.2
NC(=O)CN1CCNCC1	x	x	x	25.4	x	-11.4
Cc1cccc(C(=O)N(Cc2cc3cccc(C)c3n3nnnc23)C2CCCC2)c1	x	x	x	17.6	x	50.0

Compound activity as filed in PubChem BioAssay.
